This is an account of results in ChEMBL document CHEMBL5236592, “Induction of Ferroptosis in Glioblastoma and Ovarian Cancers by a New Pyrrole Tubulin Assembly Inhibitor” (J Med Chem, 2022).

Active and inactive are the calls of the source. No cut-off for these calls is given here.

Data set [1] can be described thus: Selectivity index, ratio of IC50 for cytotoxicity against human U-87 MG cells to IC50 for cytotoxicity against human OVCAR-3 cells. In kind it is toxicity, cell-based. As to conditions: U-87 MG cells versus OVCAR-3 cells, read-out: Ratio IC50.
The next data set relates to OVCAR-3. Put plainly: Induction of apoptosis in human OVCAR-3 cells assessed as increase cleaved PARP expression at 5 to 10 nM incubated for 48 hrs by immunoblot analysis. As to conditions: dose 5-10 nM. In kind it is functional, cell-based. In outline: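 OVCAR-3 cells were grown in DMEM with 20% FBS and 0.01 μg/mL insulin. They were treated for 48 h at 0, 0.25, 2.5, 5 and 10 nM. Lysates were made in SDS–urea, sonicated and run on SDS-PAGE, then transferred to nitrocellulose. Blots were probed with anti-PARP (1:1000; full-length and cleaved) and anti-actin loading control (1:10,000), with HRP/ECL detection.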

Data set [2] has as its system U-87MG ATCC. Briefly: Induction of ferroptosis-mediated antitumor activity against human U-87 MG cells xenografted in BALB/C nu/nu mouse assessed as increase in […] level in tumor at 25 mg/kg, ip administered every 2 days for 40 days by biochemical analysis. In kind it is functional, organism-based. As to conditions: time 40.0 day. In outline: (§1)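 U-87 MG or SKOV-3 sc xenografts (1 × 10^8 cells/mL) in female BALB/c nu/nu mice, 4 per group. Given 25 mg/kg ip in 100 μL every 2 days, or saline. Tumors harvested on day 40 and assayed for LPO, MDA, lactic acid, total glutathione (GSH + GSSG), ATP and Fe2+.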
A general note: A xenograft is tissue or cells of one species grown in another, often human tumour cells in immunodeficient mice.

Data set [3] deals with U-87MG ATCC. Briefly: Induction of ferroptosis-mediated antitumor activity against human U-87 MG cells xenografted in BALB/C nu/nu mouse assessed as increase in malondialdehyde level in tumor at 25 mg/kg, ip administered every 2 days for 40 days by biochemical analysis. In kind it is functional, organism-based. Particulars: time 40.0 day. In outline:
as §1

The subject of data set [4] is SK-OV-3. Put plainly: Induction of ferroptosis-mediated antitumor activity against human SK-OV-3 cells xenografted in BALB/C nu/nu mouse assessed as increase in lactic acid level in tumor at 25 mg/kg, ip administered every 2 days for 40 days by biochemical analysis. Particulars: time 40.0 day. In kind it is functional, organism-based. In outline: as §1
Data set [5] relates to SK-OV-3. Put plainly: Induction of ferroptosis-mediated antitumor activity against human SK-OV-3 cells xenografted in BALB/C nu/nu mouse assessed as reduction in total glutathione level in tumor at 25 mg/kg, ip administered every 2 days for 40 days by biochemical analysis. In kind it is functional, organism-based. As to conditions: time 40.0 day. The method, boiled down: as §1

Data set [6] relates to Mus musculus. Put plainly: Upregulation of Ptgs2 mRNA expression in tumor of BALB/C nu/nu mouse xenografted with human U-87 MG cells at 25 mg/kg, ip administered every 2 days for 40 days by qPCR analysis. In kind it is functional, organism-based. Particulars: time 40.0 day. The method, boiled down:
(§2)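 Female BALB/c nu/nu mice, 10 weeks old, 4 per group. Inoculated s.c. with 1 × 10^8 cells/mL of log-phase U-87 MG or SKOV-3 cells. Dosed i.p. with 100 μL at 25 mg/kg every 2 days; controls got 100 μL saline. Tumors harvested on day 40. RNA extracted from about 20 mg of tissue. qPCR panel of 69 genes, 40 cycles (94 °C 20 s, 60 °C 34 s). Analysed by 2–ΔΔCt; fold ≥1.5 taken as increased.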

Data set [7] relates to Mus musculus. Put plainly: Upregulation of Akr1c1 mRNA expression in tumor of BALB/C nu/nu mouse xenografted with human U-87 MG cells at 25 mg/kg, ip administered every 2 days for 40 days by qPCR analysis. In kind it is functional, organism-based. Particulars: time 40.0 day. The method, boiled down:
(§3)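 Female BALB/c nu/nu mice bearing sc U-87 MG or SKOV-3 xenografts were dosed ip at 25 mg/kg (100 μL) every 2 days, or given saline, and tumors were taken at day 40. RNA was extracted from about 20 mg of tissue. qPCR ran 40 cycles (95 °C 15 min; 94 °C 20 s; 60 °C 34 s) on a 69-gene panel. Fold change was by 2^–ΔΔCt, with ≥1.5 counted as increased.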

Data set [8] concerns Mus musculus. Briefly: Upregulation of PPIF mRNA expression in tumor of BALB/C nu/nu mouse xenografted with human U-87 MG cells at 25 mg/kg, ip administered every 2 days for 40 days by qPCR analysis. In kind it is functional, organism-based. Particulars: time 40.0 day. In outline: as §2
The subject of data set [9] is Mus musculus. Briefly: Upregulation of Gpx4 mRNA expression in tumor of BALB/C nu/nu mouse xenografted with human U-87 MG cells at 25 mg/kg, ip administered every 2 days for 40 days by qPCR analysis. In kind it is functional, organism-based. Particulars: time 40.0 day. The method, boiled down: as §2
Data set [10] has as its system Mus musculus. Briefly: Upregulation of TFRC mRNA expression in tumor of BALB/C nu/nu mouse xenografted with human U-87 MG cells at 25 mg/kg, ip administered every 2 days for 40 days by qPCR analysis. In kind it is functional, organism-based. Particulars: time 40.0 day. The method, boiled down: as §2
The test system of data set [11] is Mus musculus. Put plainly: Upregulation of Nrf2 mRNA expression in tumor of BALB/C nu/nu mouse xenografted with human U-87 MG cells at 25 mg/kg, ip administered every 2 days for 40 days by qPCR analysis. In kind it is functional, organism-based. As to conditions: time 40.0 day. In outline:
as §2

In data set [12] the test system is Mus musculus. Briefly: Upregulation of Cpx mRNA expression in tumor of BALB/C nu/nu mouse xenografted with human SK-OV-3 cells at 25 mg/kg, ip administered every 2 days for 40 days by qPCR analysis. In kind it is functional, organism-based. As to conditions: time 40.0 day. The method, boiled down: as §3
The test system of data set [13] is Mus musculus. Briefly: Upregulation of FTH1 mRNA expression in tumor of BALB/C nu/nu mouse xenografted with human SK-OV-3 cells at 25 mg/kg, ip administered every 2 days for 40 days by qPCR analysis. In kind it is functional, organism-based. Particulars: time 40.0 day. In outline:
as §3

The subject of data set [14] is Mus musculus. Put plainly: Upregulation of Gpx4 mRNA expression in tumor of BALB/C nu/nu mouse xenografted with human SK-OV-3 cells at 25 mg/kg, ip administered every 2 days for 40 days by qPCR analysis. In kind it is functional, organism-based. Particulars: time 40.0 day. In outline: as §2
In data set [15] the test system is Mus musculus. Briefly: Upregulation of Akr1c1 mRNA expression in tumor of BALB/C nu/nu mouse xenografted with human SK-OV-3 cells at 25 mg/kg, ip administered every 2 days for 40 days by qPCR analysis. In kind it is functional, organism-based. Particulars: time 40.0 day. In outline:
as §3

The subject of data set [16] is Mus musculus. Briefly: Upregulation of Sqs mRNA expression in tumor of BALB/C nu/nu mouse xenografted with human SK-OV-3 cells at 25 mg/kg, ip administered every 2 days for 40 days by qPCR analysis. In kind it is functional, organism-based. As to conditions: time 40.0 day. In outline:
as §2

For data set [17], the system named is U-87MG ATCC. Put plainly: Induction of ferroptosis-mediated antitumor activity against human U-87 MG cells xenografted in BALB/C nu/nu mouse assessed as reduction in GPX4 protein expression in tumor at 25 mg/kg, ip administered every 2 days for 40 days by immunofluoresence staining based assay. As to conditions: time 40.0 day. In kind it is functional, organism-based. In outline: (§4)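 Xenografts of U-87 MG or SKOV-3 (1 × 10^8 cells/mL, sc) in female BALB/c nu/nu mice, 4 per group. Treated ip at 25 mg/kg in 100 μL every 2 days versus saline, tumors collected at day 40. Paraffin sections (6 μm) were blocked at 37 °C for 30 min, then incubated with rabbit anti-GPX4 or anti-FTH1 and then Alexa Fluor 488 anti-rabbit, each for 45 min at 37 °C.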

Data set [18] deals with U-87MG ATCC. Put plainly: Induction of ferroptosis-mediated antitumor activity against human U-87 MG cells xenografted in BALB/C nu/nu mouse assessed as reduction in FTH1 protein expression in tumor at 25 mg/kg, ip administered every 2 days for 40 days by immunofluoresence staining based assay. In kind it is functional, organism-based. Particulars: time 40.0 day. In outline:
as §4

For the compound `COc1cc(C(=O)c2cn(-c3ncccn3)cc2-c2ccco2)cc(OC)c1OC`, the selectivity ratio in [1] came out at 3.5. The result with OVCAR-3, with U-87MG ATCC [2], in the data set on U-87MG ATCC [3], in the data set with SK-OV-3 [4], in the data set on SK-OV-3 [5] and in the data set on Mus musculus [6] was Active. Further, the outcome in the data set on Mus musculus [7], in the data set on Mus musculus [8], in the data set on Mus musculus [9], in the data set on Mus musculus [10], in the data set on Mus musculus [11] and in the data set on Mus musculus [12] was Active. For the same compound, the result with Mus musculus [13], in the data set with Mus musculus [14], in the data set with Mus musculus [15], with Mus musculus [16], with U-87MG ATCC [17] and with U-87MG ATCC [18] was Active.
